Data from paper PMC2261226 (EMBO Reports, 2008).
Changes are numbered by the printed parent chain.

What was measured:
[1] = system: AIRE–PHD1; assay: Histone pull-down after EDTA treatment; conditions: 50 mM EDTA, overnight 4 °C prior to histone binding
Outline: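 AIRE–PHD1 expressed as a glutathione-S-transferase (GST) fusion and incubated with whole histones. Bound H3 detected by western blot with anti-H3; GST-PHD protein visualised by Coomassie staining.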

[2] = biological target: AIRE–PHD1 wild type (UniProt O43918); assay: other fluorescence titration
[3] = biological target: AIRE–PHD1 wild type (UniProt O43918); assay: ITC
[4] = biological target: AIRE–PHD1 WT (Homo sapiens, UniProt O43918); assay: Tryptophan fluorescence titration, AIRE-PHD1 wild type; type: binding
[5] = biological target: T1, AIRE–PHD1 V301M (Homo sapiens, UniProt O43918, V301M); assay: Tryptophan fluorescence titration, AIRE-PHD1 V301M; type: binding
T1 sequence (O43918 296-343 V301M limits assumed): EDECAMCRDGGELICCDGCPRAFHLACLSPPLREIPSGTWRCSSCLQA
Outline: (§1)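 Tryptophan fluorescence spectroscopy titration of AIRE–PHD1 point mutants with histone H3 peptides: H3K4me0 for all; D297A also with H3K4me3. Dissociation constants were derived from the titrations. ND denotes binding too weak to quantify reliably.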

[6] = biological target: T2, AIRE–PHD1 C311Y (Homo sapiens, UniProt O43918, C311Y); assay: Tryptophan fluorescence titration, AIRE-PHD1 C311Y; type: binding
T2 sequence (O43918 296-343 C311Y limits assumed): T1 sequence (O43918 296-343 V301M limits assumed) with M6V, C16Y
Outline: as §1

[7] = biological target: T3, AIRE–PHD1 D297A (Homo sapiens, UniProt O43918, D297A); assay: Tryptophan fluorescence titration, AIRE-PHD1 D297A; type: binding
T3 sequence (O43918 290-349 D297A): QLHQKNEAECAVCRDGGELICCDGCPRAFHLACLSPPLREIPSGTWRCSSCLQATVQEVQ
Outline: as §1

[8] = biological target: T4, AIRE–PHD1 D312A (Homo sapiens, UniProt O43918, D312A); assay: Tryptophan fluorescence titration, AIRE-PHD1 D312A; type: binding
T4 sequence (O43918 296-343 D312A limits assumed): T1 sequence (O43918 296-343 V301M limits assumed) with M6V, D17A
Outline: as §1

[9] = biological target: T5, AIRE–PHD1 WT (Homo sapiens, UniProt O43918); assay: biochemical; type: binding
T5 sequence (O43918 293-349 limits assumed): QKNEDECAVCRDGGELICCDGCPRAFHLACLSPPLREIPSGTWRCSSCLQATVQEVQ

[10] = biological target: T3, AIRE–PHD1 D297A; assay: Isothermal titration calorimetry, AIRE-PHD1 D297A; type: binding
[11] = biological target: T4, AIRE–PHD1 D312A; assay: Isothermal titration calorimetry, AIRE-PHD1 D312A; type: binding
Outline: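 ITC of H3K4me0 (histone H3, non-methylated K4) peptide binding to the AIRE–PHD1 D312A mutant. Sequential heat pulses were integrated, corrected for heat of dilution, and fit to a single-site binding model by nonlinear least squares to give N, Kd, ΔH and ΔS. ND denotes binding too weak to quantify reliably.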

[12] = biological target: AIRE–PHD1 wild type (UniProt O43918); assay: NMR titration

O=C(O)CN(CCN(CC(=O)O)CC(=O)O)CC(=O)O [EDTA] was tested, and the “effect on H3 binding, in words” value [1] was “greatly reduced”.

“histone H3 N-terminal peptide H3K4me2 (NMR, fluorescence, ITC)” showed a Kd [2] of over 500 µM and a Kd [3] of 714 µM.

In the case of “histone H3 N-terminal peptide H3K4me1 (NMR, fluorescence, ITC)”, the Kd [2] is reported as 21.4 µM and the Kd [3] is reported as 55.6 µM.

C[C@H](N)C(=O)N[C@@H](CCCNC(=N)N)C(=O)N[C@H](C(=O)N[C@@H](CCCCN)C(=O)N[C@@H](CCC(N)=O)C(=O)N[C@H](C(=O)N[C@@H](C)C(=O)N[C@@H](CCCNC(=N)N)C(=O)N[C@@H](CCCCN)C(=O)N[C@@H](CO)C(=O)O)[C@@H](C)O)[C@@H](C)O [H3K4me0] gave a Kd [4] of 4.7 ± 0.8 µM, a Kd [5] of 6.8 ± 0.4 µM and a Kd [6] of over 500 µM. The Kd [7] was 173 ± 18.6 µM, the Kd [8] was over 500 µM and the Kd [9] was 6.5 ± 0.2 µM. The Kd [10] was 147 ± 6.1 µM and the Kd [11] was over 714 µM.

Compound “histone H3 N-terminal peptide H3K4me0 (NMR, fluorescence, ITC)” has a maximum average chemical shift change [12] of 0.9 p.p.m.
